We go through 16 compounds from PubChem BioAssay.

What is called viability is a read-out of living cells in per cent, often relative to untreated cells. Usually inhibition stands for the drop in the measured response relative to a control, in per cent.

Structures are written as SMILES. Calls of active or inactive are those of the source.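 How the source made its calls, unless noted: active means viability at or under a set limit in both replicates, limit being median viability minus 3 SD (cut at about 48% in these data, passing the limit was not always enough); inconclusive means at or under the limit in just one replicate; inactive means at or above the limit in both replicates.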

Assay [1] can be described thus: Her2 expression decrease, cell viability multiplex – SKBR3 breast tumor cells, AlphaScreen, ATP viability, primary screen (AID 461;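 active means Her2 level under about 52% in both replicate screens, with viability over 70% of control, limit read from the data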;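 on Her2 level: lower value means less Her2 protein in the cells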;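 on viability: percent of carrier control wells set as 100% viability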). The note with it: SKBR3 Her2 protein level, 18-24 h, measured here: SKBR3 viability, ATP luminescence, at 10 µM.
Assay [2] has as its target Receptor tyrosine-protein kinase erbB-2 (Homo sapiens) (UniProt P04626). Described as above. Conditions: 18-24 h, at 10 µM, stronger effect = lower value.
Assay [3] is described as follows: reduced viability of SK-BR-3 breast cancer cells – cell-based, 24 h, human, pilot screen (AID 572;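 active means viability at or below 10% of carrier control in both of two separate runs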;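 further: compound exposure lasted between 18 and 24 h rather than exactly 24 h; 100% = carrier-treated control wells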). Conditions: SK-BR-3 viability, CellTiter-Glo luminescence, at 10 µM, stronger effect = lower value.
Assay [4] is described as follows: HUVEC growth inhibition – cell-based, human, primary screen (AID 575;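 active means viability at or below 30% in both replicate assays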;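 further: 100% = median of untreated cell wells with 0.1% DMSO on each plate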). Conditions: HUVEC proliferation, CellTiter-Glo luminescence, 72 h; at 10 µM; stronger effect = lower value. The method, boiled down:
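Assay system: Primary human umbilical vein endothelial cells | Quantity: 1250 cells per well | Medium: Supplemented EBM, 2% fetal bovine serum | Detection: CellTiter-Glo luminescence measuring cellular ATP | Read-out: % viability vs DMSO wells | Plate: Collagen-coated 384-well format | Times: 72 h exposure, 37 °C, 5% CO2, 30 min RT equilibration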
(In general: In ATP-based viability assays light output follows the ATP content of the culture.)

The nature of assay [5]: H69AR cell proliferation blockers – human, duplicate replicates, primary screen (AID 580).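 Further: 100% = mean luminescence of untreated wells and 0% = no signal.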 The note with it: H69AR lung tumor cells viability, ATP luminescence, 72 h; at 10 µM; stronger effect = lower value.
The nature of assay [6]: MRP1 drug-resistance reversers in H69AR cells – cell-based, doxorubicin co-treatment, pilot screen (AID 601;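 active means viability loss from added drug above about 55%, and viability with drug at most 40%, in both replicates, limit read from the data, passing the limit was not always enough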). Conditions: CellTiter-Glo, 72 h, at 10 µM; for differential viability (reversal): stronger effect = higher value.
The nature of assay [7]: yeast transport mutant growth inhibition pilot in 384-well plates, post-Golgi transport modulator project (AID 636; in the data active means inhibition above about 31%). Conditions: absorbance 615 nm, about 18 h, stronger effect = higher value.
Assay [8] in a line: growth suppression of yeast trafficking mutant, preliminary HTS, modulators of trafficking downstream of Golgi apparatus project, 1536-format plate, OD 615 nm (AID 637; in the data active means inhibition above about 30%). Conditions: yeast transport mutant growth, absorbance 615 nm, 18 h; stronger effect = higher value.
[9] abbreviates: H69AR cells + 2 uM doxorubicin, measured here: viability with 2 uM doxorubicin, stronger effect = lower value.
[10] abbreviates: H69AR cells, compound alone cytotoxicity.

Sequence of Receptor tyrosine-protein kinase erbB-2 (Homo sapiens) (P04626 whole entry, looked up): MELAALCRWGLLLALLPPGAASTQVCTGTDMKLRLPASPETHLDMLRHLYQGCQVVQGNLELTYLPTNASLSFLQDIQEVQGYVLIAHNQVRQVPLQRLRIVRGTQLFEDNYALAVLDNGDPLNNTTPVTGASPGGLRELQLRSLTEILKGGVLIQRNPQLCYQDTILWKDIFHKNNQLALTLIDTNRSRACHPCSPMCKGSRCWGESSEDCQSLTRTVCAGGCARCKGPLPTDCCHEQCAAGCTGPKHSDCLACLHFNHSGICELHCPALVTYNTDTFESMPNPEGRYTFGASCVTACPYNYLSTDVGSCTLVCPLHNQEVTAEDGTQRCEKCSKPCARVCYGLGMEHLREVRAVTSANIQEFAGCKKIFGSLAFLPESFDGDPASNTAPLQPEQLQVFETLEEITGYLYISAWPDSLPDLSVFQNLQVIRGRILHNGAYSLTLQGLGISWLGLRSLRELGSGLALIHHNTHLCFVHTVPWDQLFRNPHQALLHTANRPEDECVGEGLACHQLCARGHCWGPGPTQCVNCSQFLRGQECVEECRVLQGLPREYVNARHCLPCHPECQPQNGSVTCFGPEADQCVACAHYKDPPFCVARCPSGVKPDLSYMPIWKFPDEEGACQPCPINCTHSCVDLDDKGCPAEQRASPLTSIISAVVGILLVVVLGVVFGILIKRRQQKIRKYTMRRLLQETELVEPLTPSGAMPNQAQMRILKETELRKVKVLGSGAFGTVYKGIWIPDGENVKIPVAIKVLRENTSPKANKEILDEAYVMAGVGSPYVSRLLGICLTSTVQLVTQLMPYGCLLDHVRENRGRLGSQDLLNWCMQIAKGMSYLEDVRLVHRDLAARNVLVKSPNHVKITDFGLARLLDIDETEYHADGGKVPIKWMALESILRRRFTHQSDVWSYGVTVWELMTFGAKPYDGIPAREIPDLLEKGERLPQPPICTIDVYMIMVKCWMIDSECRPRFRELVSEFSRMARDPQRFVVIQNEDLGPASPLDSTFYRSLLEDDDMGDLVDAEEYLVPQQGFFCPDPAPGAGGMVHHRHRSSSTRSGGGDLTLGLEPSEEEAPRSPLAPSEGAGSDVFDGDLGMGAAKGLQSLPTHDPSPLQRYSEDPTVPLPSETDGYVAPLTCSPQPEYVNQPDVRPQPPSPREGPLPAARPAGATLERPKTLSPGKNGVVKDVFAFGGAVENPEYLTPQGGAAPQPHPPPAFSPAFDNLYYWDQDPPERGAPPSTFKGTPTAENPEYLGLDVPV

Turning to `CC(=O)NCCn1c(SCC(=O)NCC2CCCO2)nc2ccccc2c1=O` (stereo not given), the viability is 95% in assay [1]; 95% (inactive) in assay [3]; 109% (inactive) in assay [4]; 98.5% (inactive) in assay [5]; 88.4% in assay [6] (setting [9]); 98.5% in assay [6] (setting [10]). Moreover, the Her2 level in assay [2] was 99% (inactive). Further, in assay [6] (H69AR cells + 2 uM doxorubicin), the differential viability (reversal) is 10.1% (inactive). In addition, the inhibition in assay [7] was -0.26% (inactive); in assay [8], -8.1% (inactive).

Take `Cn1c(=O)c2c(nc(CN3CCOCC3)n2CC(O)CO)n(C)c1=O` (stereo not given): the viability is 111% in assay [1]; 111% (inactive) in assay [3]; 104% (inactive) in assay [4]; 86.2% (inactive) in assay [5]; 91.1% in assay [6] (setting [9]); 86.2% in assay [6] (setting [10]). In addition, the Her2 level in assay [2] is 107% (inactive). Also, the differential viability (reversal) in assay [6] (H69AR cells + 2 uM doxorubicin) is -4.93% (inactive). For the same compound, the inhibition in assay [7] was -3.9% (inactive); in assay [8], 2.46% (inactive).

Take `Cc1ccc(-c2nn(C)c(=O)c3ccccc23)cc1S(=O)(=O)NCCN1CCOCC1`: the viability in assay [1] was 87%; in assay [3], 87% (inactive); in assay [4] it was 98.6% (inactive); in assay [5], 93.3% (inactive); in assay [6] (setting [9]) it was 87.8%; in assay [6] (setting [10]), 93.3%. In assay [2], the Her2 level is 121% (inactive). For the same compound, in assay [6] (H69AR cells + 2 uM doxorubicin), the differential viability (reversal) is 5.54% (inactive). The inhibition is 6.8% (inactive) in assay [7] and -6.35% (inactive) in assay [8].

As for `COC(=O)CCC(=O)Nc1cccc(Br)c1`, the viability is 128% in assay [1]; 128% (inactive) in assay [3]; 110% (inactive) in assay [4]; 101% (inactive) in assay [5]; 100% in assay [6] (setting [9]); 101% in assay [6] (setting [10]). Moreover, in assay [2], the Her2 level is 85% (inactive). Further, in assay [6] (H69AR cells + 2 uM doxorubicin), the differential viability (reversal) was 0.985% (inactive). The inhibition in assay [7] was -9.32% (inactive); in assay [8] it was -3.65% (inactive).

On to `COc1ccc(-n2c(SCc3ccc(C#N)cc3)nnc2-c2ccccn2)cc1`, for which the viability was 82.5% in assay [1]; 82.5% (inactive) in assay [3]; 120% (inactive) in assay [4]; 96.3% (inactive) in assay [5]; 85% in assay [6] (setting [9]); 96.3% in assay [6] (setting [10]). For the same compound, the Her2 level in assay [2] is 91.5% (inactive). For the same compound, the differential viability (reversal) in assay [6] (H69AR cells + 2 uM doxorubicin) is 11.2% (inactive). In addition, the figures for the inhibition in assay [7] and in assay [8] were -7.16% (inactive) and -5.56% (inactive), respectively.

On to `Cc1cc(NC(=O)CSc2nccn2-c2ccc(F)cc2)no1`, for which the viability in assay [1] is 85.5%; in assay [3], 85.5% (inactive); in assay [4] it was 83.4% (inactive); in assay [5], 104% (inactive); in assay [6] (setting [9]), 88.4%; in assay [6] (setting [10]), 104%. In assay [2], the Her2 level was 81.5% (inactive). For the same compound, in assay [6] (H69AR cells + 2 uM doxorubicin), the differential viability (reversal) was 15.8% (inactive). The inhibition was -2.99% (inactive) in assay [7] and -3.17% (inactive) in assay [8].

As for `CCCC1(C(=O)OCC)NC(c2ccc(N(C)C)cc2)C2C(=O)N(c3ccccc3)C(=O)C21` (stereo not given), the viability is 109% in assay [1]; 109% (inactive) in assay [3]; 99.2% (inactive) in assay [4]; 97.2% (inactive) in assay [5]; 93.5% in assay [6] (setting [9]); 97.2% in assay [6] (setting [10]). In addition, the Her2 level in assay [2] is 99% (inactive). Moreover, in assay [6] (H69AR cells + 2 uM doxorubicin), the differential viability (reversal) is 3.73% (inactive). The values for the inhibition in assay [7] and in assay [8] were -7.11% (inactive) and -6.03% (inactive), respectively.

On to `COc1ccc(/C=N/n2c(=O)[nH]c3c([nH]c4ccc(C)cc43)c2=O)cc1CN1CCOCC1`, for which the viability was 112% in assay [1]; 112% (inactive) in assay [3]; 95.6% (inactive) in assay [4]; 84.6% (inactive) in assay [5]; 83.7% in assay [6] (setting [9]); 84.6% in assay [6] (setting [10]). The Her2 level in assay [2] was 100% (inactive). Further, the differential viability (reversal) in assay [6] (H69AR cells + 2 uM doxorubicin) is 0.925% (inactive). For the same compound, the inhibition is -1.71% (inactive) in assay [7] and 12% (inactive) in assay [8].

`CCN(CC)S(=O)(=O)c1ccc(Br)c(OC)c1`: the viability in assay [1] is 106%; in assay [3] it was 106% (inactive); in assay [4] it was 90.4% (inactive); in assay [5], 96.3% (inactive); in assay [6] (setting [9]) it was 91.3%; in assay [6] (setting [10]), 96.3%. Also, the Her2 level in assay [2] is 84% (inactive). Moreover, the differential viability (reversal) in assay [6] (H69AR cells + 2 uM doxorubicin) was 5.01% (inactive). Further, the inhibition is -6.89% (inactive) in assay [7] and -2.13% (inactive) in assay [8].

For the compound `CC(C)(C)C(=O)Cn1c(=N)n(Cc2ccccc2)c2ccccc21`, the viability is 84.5% in assay [1]; 84.5% (inactive) in assay [3]; 53.3% (inactive) in assay [4]; 76.2% (inactive) in assay [5]; 77.1% in assay [6] (setting [9]); 76.2% in assay [6] (setting [10]). In addition, in assay [2], the Her2 level is 81.5% (inactive). The differential viability (reversal) in assay [6] (H69AR cells + 2 uM doxorubicin) was -0.985% (inactive). For the same compound, the values for the inhibition in assay [7] and in assay [8] were -3.2% (inactive) and -2.3% (inactive), respectively.

On to `Cc1cc(C)n2nc(SCc3cc(=O)n4ccccc4n3)nc2n1`, for which the viability in assay [1] was 100%; in assay [3], 100% (inactive); in assay [4], 107% (inactive); in assay [5], 101% (inactive); in assay [6] (setting [9]), 95.3%; in assay [6] (setting [10]), 101%. Further, in assay [2], the Her2 level is 72.5% (inactive). Moreover, the differential viability (reversal) in assay [6] (H69AR cells + 2 uM doxorubicin) was 5.5% (inactive). Further, the results for the inhibition in assay [7] and in assay [8] were -4.47% (inactive) and -1% (inactive), respectively.

`CN(C)S(=O)(=O)c1ccc(Oc2ccc(S(=O)(=O)N(C)C)cc2)cc1`: the viability is 80.5% in assay [1]; 80.5% (inactive) in assay [3]; 54.4% (inactive) in assay [4]; 93.8% (inactive) in assay [5]; 94.6% in assay [6] (setting [9]); 93.8% in assay [6] (setting [10]). Besides, the Her2 level in assay [2] is 96.5% (inactive). Also, the differential viability (reversal) in assay [6] (H69AR cells + 2 uM doxorubicin) was -0.755% (inactive). Further, the inhibition in assay [7] was -2.4% (inactive); in assay [8] it was -7.14% (inactive).

Take `Cn1c(SCC(=O)N2CCOCC2)nnc1-c1cnccn1`: the viability in assay [1] is 109%; in assay [3], 109% (inactive); in assay [4], 101% (inactive); in assay [5] it was 109% (inactive); in assay [6] (setting [9]), 98.7%; in assay [6] (setting [10]), 109%. Also, in assay [2], the Her2 level was 116% (inactive). In assay [6] (H69AR cells + 2 uM doxorubicin), the differential viability (reversal) is 10.4% (inactive). The inhibition in assay [7] was -4.34% (inactive); in assay [8], -9.17% (inactive).

On to `O=C(CN1CCN(Cc2ccc3c(c2)OCO3)CC1)Nc1ccc2c(c1)OCCO2`, for which the viability in assay [1] was 97%; in assay [3], 97% (inactive); in assay [4], 93.8% (inactive); in assay [5], 94.4% (inactive); in assay [6] (setting [9]), 78%; in assay [6] (setting [10]) it was 94.4%. The Her2 level in assay [2] is 89.5% (inactive). Besides, the differential viability (reversal) in assay [6] (H69AR cells + 2 uM doxorubicin) was 16.4% (inactive). For the same compound, the values for the inhibition in assay [7] and in assay [8] were -2.43% (inactive) and -1.27% (inactive), respectively.

Take `FC(F)Sc1nnc(-c2cccs2)n1-c1ccccc1`: the viability in assay [1] is 101%; in assay [3], 101% (inactive); in assay [4] it was 93.6% (inactive); in assay [5] it was 98% (inactive); in assay [6] (setting [9]), 87.9%; in assay [6] (setting [10]), 98%. In assay [2], the Her2 level is 92% (inactive). The differential viability (reversal) in assay [6] (H69AR cells + 2 uM doxorubicin) was 10.1% (inactive). The inhibition in assay [7] was -7.33% (inactive); in assay [8], 2.74% (inactive).

As for `CC(C(=O)OCn1nnc2ccccc2c1=O)N1C(=O)c2ccccc2C1=O` (stereo not given), the viability in assay [1] was 110%; in assay [3], 110% (inactive); in assay [4], 93.9% (inactive); in assay [5] it was 86.6% (inactive); in assay [6] (setting [9]) it was 108%; in assay [6] (setting [10]) it was 86.6%. In addition, in assay [2], the Her2 level was 100% (inactive). Also, the differential viability (reversal) in assay [6] (H69AR cells + 2 uM doxorubicin) was -21% (inactive). The inhibition in assay [7] was -1.45% (inactive); in assay [8], 30.2% (active).
